From PubChem BioAssay AID652011 (Sanford-Burnham Center for Chemical Genomics, 2013) come the findings set out here.

Values joined by “and” are separate entries in the source; they are usually repeats but may differ in a detail not shown here. Equal entries are not always repeated.

What is called inhibition is the change of the read-out against control, counted positive when it falls.

The target in the experiment is Endothelial PAS domain-containing protein 1 (Homo sapiens) (UniProt Q99814). Nature of the experiment: HIF reporter inhibition across pancreatic and renal lines – cell-based, luminescence, MIAPaCa-2, 786-0, panel, SAR follow-up (AID 652011). The note with it: MIAPaCa-2/PANC HIF reporter, luciferase luminescence, desferoxamine, overnight, HIF2a PANC, run 1; at 99 µM (top of the series). The gist of the method: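 Probe or stimulus: desferoxamine stimulus / Schedule: overnight compound incubation at 37 °C, 10 min reagent / Dosing: compounds from 10 mM and 0.3125 mM stocks, 1% DMSO final / Signal: luciferase luminescence with One-Glo reagent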
Sequence of Endothelial PAS domain-containing protein 1 (Homo sapiens) (Q99814 whole entry, looked up, the tested form may be a part): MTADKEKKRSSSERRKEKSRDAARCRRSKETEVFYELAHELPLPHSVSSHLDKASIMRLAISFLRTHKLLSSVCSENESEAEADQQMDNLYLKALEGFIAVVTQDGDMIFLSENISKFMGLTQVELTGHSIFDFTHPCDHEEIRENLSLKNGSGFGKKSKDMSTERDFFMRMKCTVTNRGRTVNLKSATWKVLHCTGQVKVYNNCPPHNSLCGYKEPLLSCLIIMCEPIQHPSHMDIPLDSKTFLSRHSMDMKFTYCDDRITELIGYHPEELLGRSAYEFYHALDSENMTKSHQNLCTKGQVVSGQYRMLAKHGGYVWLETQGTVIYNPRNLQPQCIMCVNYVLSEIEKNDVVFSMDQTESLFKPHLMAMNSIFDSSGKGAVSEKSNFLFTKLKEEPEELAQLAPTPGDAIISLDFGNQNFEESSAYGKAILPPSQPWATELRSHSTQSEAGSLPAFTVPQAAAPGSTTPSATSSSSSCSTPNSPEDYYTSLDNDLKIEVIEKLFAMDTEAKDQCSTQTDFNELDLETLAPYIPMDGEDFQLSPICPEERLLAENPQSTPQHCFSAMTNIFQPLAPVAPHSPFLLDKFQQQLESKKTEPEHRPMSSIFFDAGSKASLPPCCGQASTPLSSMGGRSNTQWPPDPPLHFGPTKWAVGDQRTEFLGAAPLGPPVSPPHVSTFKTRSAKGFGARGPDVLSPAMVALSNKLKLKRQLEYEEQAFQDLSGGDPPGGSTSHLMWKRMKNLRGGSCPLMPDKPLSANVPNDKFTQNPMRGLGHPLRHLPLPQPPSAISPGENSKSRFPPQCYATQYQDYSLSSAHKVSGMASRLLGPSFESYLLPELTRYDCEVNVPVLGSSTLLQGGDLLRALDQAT

As to `CNC(=O)CCc1nc(-c2ccc(Cl)cc2)no1`, the inhibition was 13.4%. Under `CC(C)(C)c1ccc(-c2noc(CCC(=O)N3CCCCC3)n2)cc1` stands 103%; under `CCC(C)NC(=O)CCc1nc(-c2ccc(C(C)(C)C)cc2)no1` (stereo not given), -20.2%. Then `CC(C)(C)c1ccc(-c2noc(CCC(=O)NCc3ccco3)n2)cc1`, with 86.1% and 78.5%; and `O=C(O)CCc1nc(-c2ccccc2)no1`, with 25.2%.
